High-throughput results from PubChem BioAssay.
Only some compounds are listed: those with a hit (about 2% of all), similar ones and a draw of the others.
APJ agonist: APJ receptor agonism; P35414; CHO-K1 APJ PathHunter beta-arrestin, luminescence; 0% DMSO wells, 100% apelin; activation, % at 20 µM; 330,000 compounds, 0.11% hits; AID 2520;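 active = activation more than six SD over the plate average, tested at 20 µM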;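 note: 0% = DMSO alone and 100% = apelin-13 at 10 nM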
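Test system – PathHunter CHO-K1 APJ (AGTRL-1) beta-arrestin reporter cells · Input – 1000 cells/well · Compound – single test compound dose, 20 µM final, 1% DMSO · Times – compound stimulation 90 min at 25 °C, detection 60 min · Technique – beta-gal luminescence · Read-out basis – APJ–arrestin association signal · Control set – negative DMSO alone, positive Apelin-13 at 10 nM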
EBI2 block: antagonists of human EBI2 receptor; P32249; EBI2 beta-arrestin recruitment, luminescence, 7a,25-OHC stimulated; inhibition, % at 5 µM; 360,000 compounds, 0.81% hits; AID 651636; in the data active = inhibition above about 38%;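 note: enzyme fragment complementation signal reports receptor beta-arrestin coupling in cells; 0% = agonist plus DMSO wells and 100% = wells without agonist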
Target sequence (P32249 whole entry, looked up, the tested form may be a part): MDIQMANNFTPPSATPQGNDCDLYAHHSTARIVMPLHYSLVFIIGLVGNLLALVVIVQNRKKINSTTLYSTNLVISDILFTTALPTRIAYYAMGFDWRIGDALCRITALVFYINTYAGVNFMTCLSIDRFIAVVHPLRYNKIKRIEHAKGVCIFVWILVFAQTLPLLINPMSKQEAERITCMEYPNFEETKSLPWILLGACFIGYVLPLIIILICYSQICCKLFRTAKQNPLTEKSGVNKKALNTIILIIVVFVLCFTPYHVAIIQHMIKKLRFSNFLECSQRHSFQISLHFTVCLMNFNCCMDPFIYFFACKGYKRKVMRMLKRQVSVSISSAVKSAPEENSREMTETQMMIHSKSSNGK
CCR6 antag: CCR6 (human) receptor antagonism. P51684. CHO-K1 CCR6 PathHunter beta-arrestin, luminescence, CCL20-stimulated. inhibition, % at 20 µM. 340,000 compounds, 0.49% hits. AID 493098;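 active = compounds whose inhibition of the agonist-driven luminescence signal at 20 µM reaches about 50%, limit read from the data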;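 note: cells stimulated with CCL20 at 14 nM final; plate controls were DMSO with CCL20 for no effect and DMSO without agonist for full effect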
APJ antagonist: APJ receptor antagonism; P35414; AID 2521; inhibition, % at 20 µM; 330,000 compounds, 0.32% hits; CHO-K1 APJ beta-arrestin complementation, luminescence;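 active = inhibition above about 40% at 20 µM, limit read from the data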;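 note: cells challenged with 10 nM apelin-13 agonist together with compound; plate controls were apelin-13 plus DMSO wells for no effect and DMSO wells lacking apelin-13 for full effect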
FXN GAA850 act: increases GAA850 frataxin promoter reporter activity. HEK293 lucGAA850 FXN promoter luciferase reporter, 24 h; percent of 10 µM SAHA response. activation, % at 6 µM. 360,000 compounds, 0.56% hits;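 active = activation above the average of all compounds screened plus 3 SD, cutoff fixed separately per campaign, cut at about 7.5% in these data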;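 note: 0% = DMSO wells and 100% = 10 µM SAHA wells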
CXCR6 block: inhibitors of human CXCR6 receptor; 360,000 compounds, 0.36% hits; inhibition, % at 20 µM; AID 602244; O00574; CHO-K1 PathHunter CXCR6 beta-arrestin, luminescence; in the data active = inhibition above about 34%, passing the limit was not always enough;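 note: antagonist mode with CXCL16 agonist at 10 nM final; 0% = 10 nM CXCL16 with DMSO and 100% = unstimulated wells without agonist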
EBI2 antag conf: EBI2 (human) antagonism, single concentration confirmation; shares compounds with EBI2 block; EBI2 beta-arrestin luminescence, 7a,25-OHC antagonism; inhibition, % at 5 µM; 2,400 compounds, 29% hits;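 active = inhibition of at least 50%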
EBI2 agonist: activates EBI2, counter-screen for EBI2 antagonists | activation, % at 5 µM | shares compounds with EBI2 block | 2,400 tested, under 10 active | EBI2-expressing cells, agonist mode, luminescence, 60 min; 0% vehicle, 100% 7α,25-dihydroxycholesterol control | AID 652000;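 active = activation of at least 50%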
bGal cs: beta-galactosidase inhibition counter-screen; 2,400 compounds, 1% hits; shares compounds with EBI2 block; purified beta-galactosidase, luminescent Galacton Star, 15 min; inhibition, % at 5 µM; AID 652176;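 active = replicate-average signal at least 3 plate SD below neutral wells, shown as high inhibition, flagging enzyme-inhibiting false positives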;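 note: 0% = DMSO wells with enzyme and 100% = wells lacking enzyme; higher means stronger loss of beta-gal luminescence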
* hit, by the source's call; nt = no result shown.

SMILES	APJ agonist	EBI2 block	CCR6 antag	APJ antagonist	FXN GAA850 act	CXCR6 block	EBI2 antag conf	EBI2 agonist	bGal cs
CCCC(=O)c1ccc(N2CCN(C(=O)c3ccc(Br)cc3)CC2)c(F)c1	3	71*	-2	-20	-1	-4	29	3	8
COc1ccc(CCC(=O)N2CCN(C3CCCCC3)CC2)cc1	-4	45*	3	5	3	-2	15	-1	-8
Cc1ccc(Cn2c(=O)n(Cc3ccco3)c(=O)c3ccccc32)cc1	-4	69*	29	-22	1	9	26	1	9
CNc1cncc(-c2ccc(OC)cc2)n1	nt	-2	nt	nt	3	-8	nt	nt	nt
COc1ccc(-n2c(Cc3cccn3C)nnc2SCC(=O)Nc2cccc(Cl)c2)cc1	-2	47*	-7	4	-3	5	23	-1	9
COC(C(=O)N/N=C(\C)c1ccc(C(C)(C)C)cc1)c1ccccc1 (centres undefined)	-5	65*	17	-14	1	5	24	-1	-10
CCOc1ccc(NC(=S)N(CCCN2CCOCC2)Cc2cn(C)c3ccccc23)cc1	-4	44*	12	12	3	5	10	0	7
COC(=O)[C@H]1C[C@H](OC(=O)NCc2ccco2)[C@@]2(O)CN(S(=O)(=O)c3ccc(C)cc3)CC2[C@H]1C(=O)OC (some centres undefined)	nt	-5	nt	nt	-1	-4	nt	nt	nt
O=c1[nH]c(C2CCN(S(=O)(=O)/C=C/c3ccccc3)CC2)nc2c1nnn2Cc1ccc(F)cc1	-2	48*	5	9	1	-3	33	0	7
O=C(c1ccco1)N1CCN(C(=O)c2cc3c(s2)-c2ccccc2OC3)CC1	-1	70*	19	21	2	2	62*	1	-1
Cc1ccc(NC(=O)Nc2ccc3c(c2)N(C)C(=O)CS3)cc1C	6	17	-3	10	-2	-20	nt	nt	nt
COc1ccc(-c2nc(N)ncc2-c2ccccc2)c(O)c1	-2	61*	2	-13	3	2	6	-1	-9
CCNC(=O)C1(C)CCN(C(=O)c2cccc3ccccc23)C1 (centres undefined)	nt	-12	nt	nt	0	-2	nt	nt	nt
O=C1C2C3C=CC(CC3)C2C(=O)N1c1ccccc1 (centres undefined)	1	-15	12	17	1	-2	nt	nt	nt
CCCNC(=O)C1(C)CCCN(C(=O)c2cccc(C(F)(F)F)c2)C1 (centres undefined)	nt	1	nt	nt	0	-1	nt	nt	nt
COc1ccc(OCCN2CCC(C(=O)NC(c3ccc(F)cc3)c3ncccc3C)CC2)cc1 (centres undefined)	nt	46*	nt	nt	-4	-3	12	-1	-4
COc1ccc(N2C(=O)CC(N(CCc3ccc(S(N)(=O)=O)cc3)C(=S)Nc3ccccc3)C2=O)cc1 (centres undefined)	-1	6	16	-11	0	-4	nt	nt	nt
O=C(NCc1ccncc1)C1CCN(S(=O)(=O)c2cccc(C(F)(F)F)c2)CC1	2	-11	16	-5	0	-2	nt	nt	nt
O=C(N/N=C/c1cccc(OCc2ccccc2)c1)c1ccc(Br)cc1	0	36*	2	-14	-1	-9	23	1	6
COC(=O)CCC[C@H]1CC2(C[C@H](CCCO[Si](C)(C)C(C)(C)C)N1C(=O)OC(C)(C)C)OCCO2	-5	10	31	26	0	12	nt	nt	nt
CCN1C(=O)[C@H]2[C@@H](c3ccc(C(F)(F)F)cc3)N[C@]3(CCCN(Cc4ccc(Cl)cc4)C3=O)[C@H]2C1=O	nt	0	nt	nt	-4	0	nt	nt	nt
CN(/C=C/C(=O)C(F)(F)F)Cc1ccccc1	0	39*	-16	-16	0	0	6	0	11
CCc1nc2ccc(C(=O)NCCCn3ccnc3)cn2c1N(C)CCCc1ccccc1	nt	-3	nt	nt	0	2	nt	nt	nt
COc1cccc(C2=CC(=O)C[C@H](c3ccc(Cl)cc3)C2)c1	-2	46*	29	1	1	6	32	0	11
COc1cccc(C(=O)c2c(-c3ccccc3)ncc3cc(OC)c(OC)cc23)c1	nt	85*	27	nt	-2	3	56*	0	-14
SMILES	APJ agonist	EBI2 block	CCR6 antag	APJ antagonist	FXN GAA850 act	CXCR6 block	EBI2 antag conf	EBI2 agonist	bGal cs
O=C(Nc1cccc(C(F)(F)F)c1)N1CCC(c2nc(-c3ccc(F)cc3)no2)CC1	-3	43*	-3	-30	-1	-22	6	-1	-11
CC(=O)N1c2ccc(S(=O)(=O)N3CCC(C(=O)NCc4ccc(C)cc4)CC3)cc2CC1C (centres undefined)	-2	38	27	5	0	-10	nt	nt	nt
CCOC(=O)c1ccc(-n2cnc(-c3ccc([N+](=O)[O-])cc3)c2)cc1	nt	50*	nt	nt	nt	-4	20	0	7
S=c1[nH]nc(-c2cc(-c3ccccc3)n[nH]2)n1/N=C/c1ccccc1	2	51*	16	20	2	0	50	1	9
CSC(=Nc1ccccc1)C(C#N)c1nc2ccccc2[nH]1 (centres undefined)	-3	57*	36	11	7	8	47	-2	-11
Cc1ccccc1OCc1occc1C(=O)Nc1cccc(-n2cnnn2)c1	6	10	28	-13	-1	-8	nt	nt	nt
O=C(OCc1ccccc1)N1CCN(C(c2ccnc3ccccc23)c2nnnn2-c2ccc3c(c2)OCCO3)CC1 (centres undefined)	nt	60*	nt	nt	nt	18	27	3	9
Cc1ccc(C2=CC(=O)C[C@H](c3ccc(F)cc3)C2)cc1	-3	70*	26	9	1	12	36	2	6
Cc1ccc(C(=O)N2CCN(S(=O)(=O)c3ccc(C)cc3)CC2)cc1	-1	5	16	-3	-1	-3	nt	nt	nt
CC(=O)c1ccc(-c2cnc3c(NC=O)cc(-c4ccccc4Oc4ccccc4)cn23)cc1	nt	31	nt	nt	-3	10	nt	nt	nt
Cc1ccc(S(=O)(=O)N2CCN(C(=O)CSc3ccc(Cl)cc3)CC2)cc1	-2	92*	15	-9	0	11	68*	0	7
CC(NCCCSc1ccccc1)C(O)c1ccc(O)cc1 (centres undefined)	nt	-10	nt	nt	3	1	nt	nt	nt
